Laboratory results taken from ChEMBL document CHEMBL1145884, “Synthesis and biological activity of novel 1beta-methylcarbapenems with oxyiminopyrrolidinylamide moiety” (2003).
Converted amounts (≈) assume the structure as drawn.

Assays:
[1] = Compound was evaluated for its relative half life of hydrolysis to meropenem by partially purified porcine renal dihydropeptidase-I (DHP-I); assay type: functional; conditions: Sus scrofa
Escherichia coli [2] = experiment: Antibacterial activity against Escherichia coli 078; assay type: functional
How it was run: (§1)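 MIC was determined by agar dilution on Mueller–Hinton medium.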

Escherichia coli [3] = experiment: Antibacterial activity against Escherichia coli 1507E; assay type: functional; how it was run: as §1
Enterobacter cloacae [4] = experiment: Antibacterial activity against Enterobacter cloacae 1321E; assay type: functional; how it was run: as §1
Klebsiella aerogenes = experiment: Antibacterial activity against Klebsiella aerogenes 1522E; assay type: functional; how it was run: as §1
Pseudomonas aeruginosa [5] = experiment: Antibacterial activity against Pseudomonas aeruginosa 1771M; assay type: functional; how it was run: as §1
Pseudomonas aeruginosa [6] = experiment: Antibacterial activity against Pseudomonas aeruginosa 9027; assay type: functional; how it was run: as §1
Salmonella typhimurium [7] = experiment: Antibacterial activity against Salmonella Typhimurium; assay type: functional, Salmonella enterica subsp. enterica serovar Typhimurium; conditions: Salmonella enterica; how it was run: as §1
Streptococcus pyogenes = experiment: Antibacterial activity against Streptococcus pyogenes 308A; assay type: functional
Staphylococcus aureus [8] = experiment: Antibacterial activity against Staphylococcus aureus 285; assay type: functional
Staphylococcus aureus [9] = experiment: Antibacterial activity against Staphylococcus aureus 503; assay type: functional
Staphylococcus aureus [10] = experiment: Antibacterial activity against Staphylococcus aureus SG 511; assay type: functional
Pseudomonas aeruginosa [11] = experiment: Antibacterial activity against Pseudomonas aeruginosa 1592E
Enterobacter cloacae [12] = experiment: Compound was evaluated for its antibacterial activity against Enterobacter cloacae P99; assay type: functional
Escherichia coli [13] = experiment: Compound was evaluated for its antibacterial activity against Escherichia coli CCARM 1116 MDR; assay type: functional
Escherichia coli [14] = experiment: Compound was evaluated for its antibacterial activity against Escherichia coli CCARM 1117 MDR; assay type: functional
Escherichia coli [15] = experiment: Compound was evaluated for its antibacterial activity against Escherichia coli DC 0; assay type: functional
Escherichia coli [16] = experiment: Compound was evaluated for its antibacterial activity against Escherichia coli DC 2; assay type: functional
Escherichia coli [17] = experiment: Compound was evaluated for its antibacterial activity against Escherichia coli TEM; assay type: functional
Escherichia coli [18] = experiment: Compound was evaluated for its antibacterial activity against Escherichia coli 0157:H7; assay type: functional
Escherichia coli [19] = experiment: Compound was evaluated for its antibacterial activity against Escherichia coli ATCC 25922; assay type: functional
Escherichia coli [20] = experiment: Compound was evaluated for its antibacterial activity against Escherichia coli CCARM 1108 MDR; assay type: functional
Escherichia coli [21] = experiment: Compound was evaluated for its antibacterial activity against Escherichia coli CCARM 1109 MDR; assay type: functional
Escherichia coli [22] = experiment: Compound was evaluated for its antibacterial activity against Escherichia coli CCARM 1111 MDR; assay type: functional
Escherichia coli [23] = experiment: Compound was evaluated for its antibacterial activity against Escherichia coli CCARM 1112 MDR; assay type: functional
Escherichia coli [24] = experiment: Compound was evaluated for its antibacterial activity against Escherichia coli CCARM 1113 MDR; assay type: functional
Escherichia coli [25] = experiment: Compound was evaluated for its antibacterial activity against Escherichia coli CCARM 1114 MDR; assay type: functional
Escherichia coli [26] = experiment: Compound was evaluated for its antibacterial activity against Escherichia coli CCARM 1115 MDR; assay type: functional
Klebsiella pneumoniae [27] = experiment: Compound was evaluated for its antibacterial activity against Klebsiella pneumoniae 8 ESBL; assay type: functional
Klebsiella pneumoniae [28] = experiment: Compound was evaluated for its antibacterial activity against Klebsiella pneumoniae 9 ESBL; assay type: functional
Klebsiella oxytoca = experiment: Compound was evaluated for its antibacterial activity against Klebsiella oxytoca 1082E; assay type: functional
Klebsiella pneumoniae [29] = experiment: Compound was evaluated for its antibacterial activity against Klebsiella pneumoniae 1 ESBL; assay type: functional
Klebsiella pneumoniae [30] = experiment: Compound was evaluated for its antibacterial activity against Klebsiella pneumoniae 10 ESBL; assay type: functional
Klebsiella pneumoniae [31] = experiment: Compound was evaluated for its antibacterial activity against Klebsiella pneumoniae 3 ESBL; assay type: functional
Klebsiella pneumoniae [32] = experiment: Compound was evaluated for its antibacterial activity against Klebsiella pneumoniae 4 ESBL; assay type: functional
Klebsiella pneumoniae [33] = experiment: Compound was evaluated for its antibacterial activity against Klebsiella pneumoniae 5 ESBL; assay type: functional
Pseudomonas aeruginosa [34] = experiment: Compound was evaluated for its antibacterial activity against Pseudomonas aeruginosa 1 MDR; assay type: functional
Pseudomonas aeruginosa [35] = experiment: Compound was evaluated for its antibacterial activity against Pseudomonas aeruginosa 2 MDR; assay type: functional
Pseudomonas aeruginosa [36] = experiment: Compound was evaluated for its antibacterial activity against Pseudomonas aeruginosa ATCC 27853; assay type: functional
Shigella sonnei = experiment: Compound was evaluated for its antibacterial activity against Shigella sonnei ATCC 9290; assay type: functional
Salmonella enteritidis [37] = experiment: Compound was evaluated for its antibacterial activity against […] enteritidis; assay type: functional, Salmonella enterica subsp. enterica serovar Enteritidis; conditions: Salmonella enterica
Salmonella enteritidis [38] = experiment: Compound was evaluated for its antibacterial activity against […] enteritidis 1; assay type: functional, Salmonella enterica subsp. enterica serovar Enteritidis; conditions: Salmonella enterica
Salmonella enteritidis [39] = experiment: Compound was evaluated for its antibacterial activity against […] enteritidis 2; assay type: functional, Salmonella enterica subsp. enterica serovar Enteritidis; conditions: Salmonella enterica
Salmonella enteritidis [40] = experiment: Compound was evaluated for its antibacterial activity against […] enteritidis 3; assay type: functional, Salmonella enterica subsp. enterica serovar Enteritidis; conditions: Salmonella enterica
Salmonella typhimurium [41] = experiment: Compound was evaluated for its antibacterial activity against Salmonella Typhimurium; assay type: functional, Salmonella enterica subsp. enterica serovar Typhimurium; conditions: Salmonella enterica
Salmonella typhimurium [42] = experiment: Compound was evaluated for its antibacterial activity against Salmonella Typhimurium 1; assay type: functional, Salmonella enterica subsp. enterica serovar Typhimurium; conditions: Salmonella enterica
Salmonella typhimurium [43] = experiment: Compound was evaluated for its antibacterial activity against Salmonella Typhimurium 2; assay type: functional, Salmonella enterica subsp. enterica serovar Typhimurium; conditions: Salmonella enterica
Shigella flexneri = experiment: Compound was evaluated for its antibacterial activity against Shigella flexneri ATCC 9199; assay type: functional
Escherichia coli [44] = experiment: Compound was evaluated for its antibacterial activity against Escherichia coli CCARM 1110 MDR; assay type: functional
Klebsiella pneumoniae [45] = experiment: Compound was evaluated for its antibacterial activity against Klebsiella pneumoniae 7 ESBL; assay type: functional
Klebsiella pneumoniae [46] = experiment: Compound was evaluated for its antibacterial activity against Klebsiella pneumoniae 2 ESBL; assay type: functional
Klebsiella pneumoniae [47] = experiment: Compound was evaluated for its antibacterial activity against Klebsiella pneumoniae 6 ESBL; assay type: functional
Pseudomonas aeruginosa [48] = experiment: Compound was evaluated for its antibacterial activity against Pseudomonas aeruginosa 3 MDR; assay type: functional

CCOC(=O)C1CN(C(=O)[C@@H]2C[C@H](SC3=C(C(=O)O)N4C(=O)[C@H]([C@@H](C)O)[C@H]4[C@H]3C)CN2)C/C1=N\O (stereo partly drawn)
relative t1/2 (DHP-I hydrolysis vs meropenem) [1]: 0.26 | MIC (Escherichia coli [2]): 0.013 µg/mL (≈ 0.0255 µM) | MIC (Escherichia coli [3]): 0.049 µg/mL (≈ 0.096 µM) | MIC (Enterobacter cloacae [4]): 0.025 µg/mL (≈ 0.049 µM) | MIC (Klebsiella aerogenes): 0.049 µg/mL (≈ 0.096 µM) | MIC (Pseudomonas aeruginosa [5]): 0.391 µg/mL (≈ 0.766 µM) | MIC (Pseudomonas aeruginosa [6]): 6.25 µg/mL (≈ 12.2 µM) | MIC (Salmonella typhimurium [7]): 0.049 µg/mL (≈ 0.096 µM) | MIC (Streptococcus pyogenes): 0.013 µg/mL (≈ 0.0255 µM) | MIC (Staphylococcus aureus [8]): 0.391 µg/mL (≈ 0.766 µM) | MIC (Staphylococcus aureus [9]): 0.195 µg/mL (≈ 0.382 µM) | MIC (Staphylococcus aureus [10]): 0.195 µg/mL (≈ 0.382 µM) | MIC (Pseudomonas aeruginosa [11]): 3.12 µg/mL (≈ 6.12 µM)

C[C@@H](O)[C@H]1C(=O)N2C(C(=O)[O-])=C(S[C@@H]3CN[C@H](C(=O)Nc4cccc(C(=O)O)c4)C3)[C@H](C)[C@H]12.O.[Na+]
MIC (Enterobacter cloacae [12]): 0.06 µg/mL | MIC (Escherichia coli [13]): ≤ 0.008 µg/mL | MIC (Escherichia coli [14]): 0.03 µg/mL | MIC (Escherichia coli [15]): ≤ 0.008 µg/mL | MIC (Escherichia coli [16]): 0.016 µg/mL | MIC (Escherichia coli [17]): 0.016 µg/mL | MIC (Escherichia coli [18]): ≤ 0.008 µg/mL | MIC (Escherichia coli [19]): ≤ 0.008 µg/mL | MIC (Escherichia coli [20]): 0.016 µg/mL | MIC (Escherichia coli [21]): 0.06 µg/mL | MIC (Escherichia coli [22]): ≤ 0.008 µg/mL | MIC (Escherichia coli [23]): 0.016 µg/mL | MIC (Escherichia coli [24]): 0.06 µg/mL | MIC (Escherichia coli [25]): 0.25 µg/mL | MIC (Escherichia coli [26]): 0.06 µg/mL | MIC (Klebsiella pneumoniae [27]): 1 µg/mL | MIC (Klebsiella pneumoniae [28]): 0.016 µg/mL | MIC (Klebsiella oxytoca): 0.03 µg/mL | MIC (Klebsiella pneumoniae [29]): 0.016 µg/mL | MIC (Klebsiella pneumoniae [30]): 0.016 µg/mL | MIC (Klebsiella pneumoniae [31]): 0.5 µg/mL | MIC (Klebsiella pneumoniae [32]): 0.06 µg/mL | MIC (Klebsiella pneumoniae [33]): ≤ 0.008 µg/mL | MIC (Pseudomonas aeruginosa [34]): 8 µg/mL | MIC (Pseudomonas aeruginosa [35]): 8 µg/mL | MIC (Pseudomonas aeruginosa [36]): 4 µg/mL | MIC (Shigella sonnei): ≤ 0.008 µg/mL | MIC (Salmonella enteritidis [37]): ≤ 0.008 µg/mL | MIC (Salmonella enteritidis [38]): ≤ 0.008 µg/mL | MIC (Salmonella enteritidis [39]): ≤ 0.008 µg/mL | MIC (Salmonella enteritidis [40]): ≤ 0.008 µg/mL | MIC (Salmonella typhimurium [41]): 0.016 µg/mL | MIC (Salmonella typhimurium [42]): ≤ 0.008 µg/mL | MIC (Salmonella typhimurium [43]): ≤ 0.008 µg/mL | MIC (Shigella flexneri): ≤ 0.008 µg/mL | MIC (Escherichia coli [44]): 0.03 µg/mL | MIC (Klebsiella pneumoniae [45]): 0.25 µg/mL | MIC (Klebsiella pneumoniae [46]): 0.016 µg/mL | MIC (Klebsiella pneumoniae [47]): 0.06 µg/mL | MIC (Pseudomonas aeruginosa [48]): 8 µg/mL
